# Experimental data pooled from the literature.
# Protocols differ between the studies behind these lines.
# Target: Cyclin-dependent kinase 9 (CDK9, Homo sapiens, UniProt P50750)
SMILES,assay,conditions,remaining binding
COc1ccnn2ncc(-c3ccnc(N(C)C)n3)c12,binding,1 µM,100%
CO[C@H]1CC[C@H](CNc2ccc(S(=O)(=O)NC(=O)c3ccc(N4CCN(CC5=C(c6ccc(Cl)cc6)CC(C)(C)CC5)CC4)cc3Oc3cnc4[nH]ccc4c3)cc2[N+](=O)[O-])CC1,"cell-free assay, competition with immobilised ligand",1 µM,91%
O=C(c1ccc(Nc2nccc(-c3cc4ccccc4s3)n2)cc1)N1CCC(N2CCCC2)CC1,"binding, competition with immobilised ligand",1 µM,85%
C[C@@H](c1cccc(C#N)c1)n1cc(Cl)cc(C(N)=O)c1=N,"cell-free assay, competition with immobilised ligand",1 µM,91%
O=C(Nc1c[nH]nc1C(=O)NC1CCNCC1)c1cc(F)cc(F)c1,"binding, competition with immobilised ligand",1 µM,72%
CN(CCCC(F)(F)F)c1nccc(-c2cnn3ncccc23)n1,binding,1 µM,100%
COc1ncc2cc3ccccc3nc2c1C#N,"cell-free assay, competition with immobilised ligand",5 µM,91%
CN(c1ccnc(CNc2nc(Nc3ccc4c(c3)CC(=O)N4)ncc2C(F)(F)F)n1)S(C)(=O)=O,"cell-free assay, competition with immobilised ligand",1 µM,84%
O=C(NCCCN1CCOCC1)c1ccc(Nc2ncc(Cl)c(-c3ccc(Cl)s3)n2)cc1,"binding, competition with immobilised ligand",1 µM,56%
CN(C)c1nccc(-c2cnn3ncccc23)n1,binding,1 µM,100%
Cc1nccc(COC(=O)N2C[C@@H]3[C@@H](CNC(=O)c4ccc5[nH]nnc5c4)[C@@H]3C2)n1,"cell-free assay, competition with immobilised ligand",1 µM,100%
COc1cnc(Nc2cccc(S(N)(=O)=O)c2)nc1N1CCN(c2ccccc2)CC1,"binding, competition with immobilised ligand",1 µM,100%
c1cnn2ncc(-c3ccnc(N4CCC45COC5)n3)c2c1,binding,1 µM,93%
NS(=O)(=O)c1cc(NC(=O)C2(c3ccccc3Cl)CC2)ccc1Oc1cccc(Cl)c1,"cell-free assay, competition with immobilised ligand",1 µM,78%
C=CC(=O)N1CCC(C(=O)NCC(=O)N2CCN(c3nc(-c4cnc(N)nc4C(F)F)nc(N4CCOCC4)n3)CC2)CC1,"binding, competition with immobilised ligand",1 µM,98%
